Measured values of several laboratories.
Lines come from different studies, so protocols differ.
MDM4: Protein Mdm4 (MDM4, Homo sapiens, UniProt O15151)
DRD3: D(3) dopamine receptor (DRD3, Homo sapiens, UniProt P35462)
GLP1R: Glucagon-like peptide 1 receptor (GLP1R, Homo sapiens, UniProt P43220)

Structure (SMILES)	target	assay	conditions	quantity	result
CC(C)[C@@H]1NC(=O)[C@H](CO)NC(=O)[C@H](CO)NC(=O)[C@H](CO)N(C)C(=O)[C@H](CC(=O)O)NC(=O)[C@H](CO)NC(=O)[C@H](Cc2ccccc2)NC(=O)CSC[C@@H](C(=O)NCC(N)=O)NC(=O)[C@H](CC(N)=O)NC(=O)[C@H](CCCNC(=N)N)NC(=O)[C@H](Cc2ccc(-c3ccccc3)cc2)NC(=O)[C@H](Cc2ccc(-c3ccccc3)cc2)NC(=O)[C@H](CC(N)=O)NC(=O)[C@@H]2CCCN2C1=O	MDM4	ligand displacement, TR-FRET	–	Ki	0.74 µM
C[C@@H](NC(=O)[C@@H](N)Cc1ccc(O)cc1)C(=O)NCC(=O)N[C@@H](Cc1ccccc1)C(=O)N(C)CCC[C@@]1(c2ccc(F)cc2)OCc2cc(C#N)ccc21	DRD3	ligand displacement, radioligand	–	Ki	> 10 µM
CC(C)[C@H](NC(=O)[C@@H]1CSSC(C)(C)[C@H](NC(=O)[C@@H](N)CC(=O)O)C(=O)N[C@@H](Cc2ccccc2)C(=O)N[C@H](Cc2c[nH]c3ccccc23)C(=O)N[C@@H](CCCN)C(=O)N[C@@H](Cc2ccc(N)cc2)C(=O)N1)C(=O)O	Urotensin-2 receptor (UTS2R, Homo sapiens, UniProt Q9UKP6)	ligand displacement, radioligand	cell membranes	Ki	0.00269 µM
COc1cc(N)c(Cl)cc1C(=O)NC1CCN(CCCOc2ccc(F)cc2)CC1OC (stereo not drawn)	DRD3	ligand displacement, radioligand	–	IC50	6.32 µM
CC(C)[C@@H]1NC(=O)[C@H](CO)NC(=O)[C@H](CO)NC(=O)[C@H](CO)N(C)C(=O)[C@H](CC(=O)O)NC(=O)[C@H](CO)NC(=O)[C@H](Cc2ccccc2)NC(=O)CSC[C@@H](C(=O)NCC(N)=O)NC(=O)[C@H](CC(N)=O)NC(=O)[C@H](CCCNC(=N)N)NC(=O)[C@H](C)NC(=O)[C@H](Cc2ccc(-c3ccccc3)cc2)NC(=O)[C@H](CC(N)=O)NC(=O)[C@@H]2CCCN2C1=O	MDM4	ligand displacement, TR-FRET	–	Ki	> 8.88 µM
C[C@H](N)Cn1ncc2ccc3c(c21)CCCO3	5-hydroxytryptamine receptor 2C (Rattus norvegicus, UniProt P08909)	calcium signal, agonist	–	EC50	0.0157 µM
CP(=O)(O)CCC(N)C(=O)O (racemic)	Glutamine synthetase (glnA, Escherichia coli K-12, UniProt P0A9C5)	enzyme activity, inhibitor	–	Ki	0.8 µM
CCN(CC)c1ccc(/C=N/NC(=O)c2ccc(O)cc2)cc1	Protein smoothened (SMO, Homo sapiens, UniProt Q99835)	ligand displacement	–	IC50	0.1 µM
CC(C)C[C@H](NC(=O)[C@H](Cc1ccc(O)cc1)NC(=O)[C@H](CO)NC(=O)[C@H](CO)NC(=O)[C@@H](NC(=O)[C@H](CC(=O)O)NC(=O)[C@H](CO)NC(=O)[C@@H](NC(=O)[C@H](Cc1ccc(O)cc1)NC(=O)[C@@H](NC(=O)CNC(=O)[C@H](CC(=O)O)NC(=O)[C@H](C)NC(=O)[C@@H](N)Cc1c[nH]cn1)[C@@H](C)O)[C@@H](C)O)C(C)C)C(=O)N[C@@H](CCC(N)=O)C(=O)N[C@@H](CC(=O)O)C(=O)N[C@@H](CCC(N)=O)C(=O)N[C@@H](C)C(=O)N[C@@H](C)C(=O)N[C@@H](CCCCN)C(=O)N[C@@H](CCC(=O)O)C(=O)N[C@@H](Cc1ccccc1)C(=O)N[C@H](C(=O)N[C@@H](CO)C(=O)N[C@@H](Cc1c[nH]c2ccccc12)C(=O)N[C@@H](CC(C)C)C(=O)N[C@@H](CCCCN)C(=O)N[C@H](C(=O)NCC(=O)N[C@@H](CCCNC(=N)N)C(=O)NCC(=O)O)[C@@H](C)O)C(C)C	GLP1R	reporter gene, agonist, luciferase	–	EC50	0.000436 µM
CSc1nc(N[C@H](C(C)C)C2CC2)c2ncn([C@H]3[C@H](O)[C@H](O)[C@]4(CO)C[C@H]34)c2n1	DRD3	ligand displacement, radioligand	–	Ki	2.23 µM
CN(C)CCCN1c2ccccc2Sc2ccccc21	DRD3	ligand displacement, radioligand	–	IC50	0.075 µM
CSCC[C@H](NC(=O)[C@H](CCC(=O)O)NC(=O)[C@@H]1CCCN1C(=O)[C@@H](NC(=O)[C@@H]1CCCN1)[C@@H](C)O)C(=O)N[C@@H](CCCNC(=N)N)C(=O)N[C@@H](CCC(=O)O)C(=O)N[C@@H](CCCCN)C(=O)N[C@@H](CC(C)C)C(=O)N[C@H]1CSSC[C@@H]2NC(=O)[C@@H](NC(=O)[C@H](CC(C)C)NC(=O)[C@@H](NC(=O)[C@H](CCC(N)=O)NC(=O)[C@H](CC(C)C)NC(=O)[C@H](CC(=O)O)NC(=O)[C@@H]3CCC(=O)N3)[C@@H](C)O)CSSC[C@H](NC(=O)CNC(=O)[C@H](CO)NC(=O)[C@H](CC(C)C)NC2=O)C(=O)N[C@@H]([C@@H](C)O)C(=O)N[C@@H](CCC(N)=O)C(=O)N[C@@H](CCC(N)=O)C(=O)N[C@@H](CC(=O)O)C(=O)N[C@@H](CC(C)C)C(=O)N[C@@H](CC(C)C)C(=O)N[C@@H]([C@@H](C)O)C(=O)N[C@@H](CC(C)C)C(=O)N[C@H](C(=O)N2CCC[C@H]2C(=O)N[C@@H](Cc2ccc(O)cc2)C(=O)O)CSSC[C@@H](C(=O)NCC(=O)NCC(=O)N2CCC[C@H]2C(=O)N[C@@H](CCCNC(=N)N)C(=O)N[C@@H](Cc2c[nH]c3ccccc23)C(=O)N[C@@H](CO)C(=O)N[C@H](C(=O)N[C@@H](CCC(=O)O)C(=O)N[C@@H](C)C(=O)O)[C@@H](C)O)NC(=O)[C@H](C(C)C)NC(=O)[C@H](CCCNC(=N)N)NC(=O)[C@H](C(C)C)NC(=O)[C@H](CC(C)C)NC(=O)[C@H](C)NC(=O)[C@H](CCCNC(=N)N)NC(=O)[C@H](C(C)C)NC(=O)[C@H](Cc2ccccc2)NC(=O)[C@H](Cc2c[nH]cn2)NC(=O)[C@H](Cc2c[nH]cn2)NC(=O)CNC1=O	Relaxin receptor 2 (RXFP2, Homo sapiens, UniProt Q8WXD0)	ligand displacement in cells	–	Ki	0.00363 µM
CCCCNNC(=O)c1ccc(Br)cc1	Histone deacetylase 5 (HDAC5, Homo sapiens, UniProt Q9UQL6)	enzyme activity, inhibitor, fluorescence	–	IC50	> 100 µM
c1cc[c]([Sn]([c]2ccccc2)[c]2ccccc2)cc1	Peroxisome proliferator-activated receptor gamma (PPARG, Homo sapiens, UniProt P37231)	reporter gene, agonist, luciferase	–	EC50	0.02 µM
CC[C@H](C)[C@H](NC(=O)[C@H](CO)NC(=O)[C@H](CC(=O)O)NC(=O)[C@H](CC(C)C)NC(=O)[C@@H](NC(=O)[C@H](CCCCN)NC(=O)[C@H](CC(N)=O)NC(=O)[C@@H](NC(=O)[C@H](CC(=O)O)NC(=O)[C@H](CO)NC(=O)[C@@H](NC(=O)[C@H](Cc1ccccc1)NC(=O)[C@H](CO)NC(=O)CNC(=O)[C@H](CC(=O)O)NC(=O)[C@@H](NC(=O)[C@@H](N)Cc1c[nH]cn1)C(C)C)[C@@H](C)O)C(C)C)C(C)C)C(=O)N[C@@H](C)C(=O)N[C@@H](C)C(=O)N[C@@H](CCCCN)C(=O)N[C@@H](CCC(=O)O)C(=O)N[C@@H](Cc1ccc(O)cc1)C(=O)N[C@@H](CC(C)C)C(=O)N[C@@H](CCC(N)=O)C(=O)N[C@@H](Cc1c[nH]c2ccccc12)C(=O)N[C@H](C(=O)N[C@@H](CCSC)C(=O)N[C@@H](CC(N)=O)C(=O)N[C@@H](CO)C(=O)N[C@@H](CCCCN)C(=O)N[C@@H](C)C(=O)N[C@@H](CO)C(=O)NCC(=O)O)C(C)C	GLP1R	reporter gene, agonist, luciferase	–	EC50	0.00364 µM
